Reference: ChEMBL document CHEMBL4689842, “EUbOPEN Chemogenomics Library wave 1” (2021)

Test system: U2OS
Assay: Multiplex assay against U2OS
Assay type: toxicity, cell-based
Settings: human
Method in brief: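 Live cells carried four stains from seeding: Hoechst33342, BioTracker Green Microtubule Cytoskeleton Dye, MitoTracker Red and Annexin V Alexa Fluor 680. They were imaged on a CQ1 microscope at 37°C and 5% CO2 after compound addition. Using CellPathfinder machine-learning gating, cells were split into Hoechst high-intensity objects or normal cells, normal cells into healthy, pyknosed or fragmented nuclei, and pyknosed cells into mitotic or apoptotic; tubulin, mitochondrial-mass and membrane-permeability phenotypes are per cents of healthy-nucleus cells.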

[1] = 12 h, 1 µM, compound concentration 1 uM, replicate 1
[2] = 12 h, 1 µM, compound concentration 1 uM, replicate 2
[3] = 12 h, 10 µM, compound concentration 10 uM, replicate 1
[4] = 12 h, 10 µM, compound concentration 10 uM, replicate 2
[5] = 24 h, 1 µM, compound concentration 1 uM, replicate 1
[6] = 24 h, 1 µM, compound concentration 1 uM, replicate 2
[7] = 24 h, 10 µM, compound concentration 10 uM, replicate 1
[8] = 24 h, 10 µM, compound concentration 10 uM, replicate 2
[9] = 48 h, 1 µM, compound concentration 1 uM, replicate 1
[10] = 48 h, 1 µM, compound concentration 1 uM, replicate 2
[11] = 48 h, 10 µM, compound concentration 10 uM, replicate 1
[12] = 48 h, 10 µM, compound concentration 10 uM, replicate 2

## Cc1cn(-c2cc(NC(=O)c3ccc(C)c(Nc4nccc(-c5cccnc5)n4)c3)cc(C(F)(F)F)c2)cn1 [NILOTINIB]
[1]
  Population Apoptotic (%): 46%
  Population Fragmented Nuclei (%): 14%
  Population Healthy Nuclei (%): 69%
  Population Hoechst High Intensity Objects (%): 8%
  Population Membrane Permeable-Phenotype (%): 10%
  Population Mitochondria Different-Phenotype (%): 77%
  Population Mitotic Cells (%): 53%
  Population Normal (%): 91%
  Population Pyknosed Nuclei (%): 16%
  Population Tubulin-Different-Phenotype (%): 94%
  Total Cell Count: 134
[2]
  Population Apoptotic (%): 25%
  Population Fragmented Nuclei (%): 1%
  Population Healthy Nuclei (%): 86%
  Population Membrane Permeable-Phenotype (%): 1%
  Population Mitochondria Different-Phenotype (%): 18%
  Population Mitotic Cells (%): 75%
  Population Pyknosed Nuclei (%): 11%
  Population Tubulin-Different-Phenotype (%): 10%
  Total Cell Count: 66
[3]
  Population Apoptotic (%): 86%
  Population Fragmented Nuclei (%): 45%
  Population Healthy Nuclei (%): 20%
  Population Hoechst High Intensity Objects (%): 49%
  Population Membrane Permeable-Phenotype (%): 30%
  Population Mitochondria Different-Phenotype (%): 89%
  Population Mitotic Cells (%): 13%
  Population Normal (%): 50%
  Population Pyknosed Nuclei (%): 33%
  Population Tubulin-Different-Phenotype (%): 93%
  Total Cell Count: 185
[4]
  Population Apoptotic (%): 33%
  Population Fragmented Nuclei (%): 18%
  Population Healthy Nuclei (%): 72%
  Population Hoechst High Intensity Objects (%): 7%
  Population Membrane Permeable-Phenotype (%): 4%
  Population Mitochondria Different-Phenotype (%): 61%
  Population Mitotic Cells (%): 66%
  Population Normal (%): 92%
  Population Pyknosed Nuclei (%): 9%
  Population Tubulin-Different-Phenotype (%): 63%
  Total Cell Count: 73
[5]
  Population Apoptotic (%): 55%
  Population Fragmented Nuclei (%): 12%
  Population Healthy Nuclei (%): 66%
  Population Hoechst High Intensity Objects (%): 6%
  Population Membrane Permeable-Phenotype (%): 14%
  Population Mitochondria Different-Phenotype (%): 73%
  Population Mitotic Cells (%): 44%
  Population Normal (%): 93%
  Population Pyknosed Nuclei (%): 20%
  Population Tubulin-Different-Phenotype (%): 92%
  Total Cell Count: 135
[6]
  Population Apoptotic (%): 40%
  Population Fragmented Nuclei (%): 14%
  Population Healthy Nuclei (%): 79%
  Population Hoechst High Intensity Objects (%): 5%
  Population Membrane Permeable-Phenotype (%): 2%
  Population Mitochondria Different-Phenotype (%): 20%
  Population Mitotic Cells (%): 60%
  Population Normal (%): 94%
  Population Pyknosed Nuclei (%): 5%
  Population Tubulin-Different-Phenotype (%): 12%
  Total Cell Count: 67
[7]
  Population Apoptotic (%): 85%
  Population Fragmented Nuclei (%): 60%
  Population Healthy Nuclei (%): 16%
  Population Hoechst High Intensity Objects (%): 60%
  Population Membrane Permeable-Phenotype (%): 29%
  Population Mitochondria Different-Phenotype (%): 71%
  Population Mitotic Cells (%): 14%
  Population Normal (%): 39%
  Population Pyknosed Nuclei (%): 23%
  Population Tubulin-Different-Phenotype (%): 78%
  Total Cell Count: 184
[8]
  Population Apoptotic (%): 0%
  Population Fragmented Nuclei (%): 12%
  Population Healthy Nuclei (%): 83%
  Population Hoechst High Intensity Objects (%): 2%
  Population Membrane Permeable-Phenotype (%): 1%
  Population Mitochondria Different-Phenotype (%): 42%
  Population Mitotic Cells (%): 100%
  Population Normal (%): 97%
  Population Pyknosed Nuclei (%): 4%
  Population Tubulin-Different-Phenotype (%): 30%
  Total Cell Count: 93
[9]
  Population Apoptotic (%): 65%
  Population Fragmented Nuclei (%): 14%
  Population Healthy Nuclei (%): 67%
  Population Hoechst High Intensity Objects (%): 3%
  Population Membrane Permeable-Phenotype (%): 16%
  Population Mitochondria Different-Phenotype (%): 54%
  Population Mitotic Cells (%): 34%
  Population Normal (%): 96%
  Population Pyknosed Nuclei (%): 17%
  Population Tubulin-Different-Phenotype (%): 80%
  Total Cell Count: 127
[10]
  Population Apoptotic (%): 25%
  Population Fragmented Nuclei (%): 4%
  Population Healthy Nuclei (%): 92%
  Population Hoechst High Intensity Objects (%): 5%
  Population Membrane Permeable-Phenotype (%): 6%
  Population Mitochondria Different-Phenotype (%): 18%
  Population Mitotic Cells (%): 75%
  Population Normal (%): 94%
  Population Pyknosed Nuclei (%): 3%
  Population Tubulin-Different-Phenotype (%): 24%
  Total Cell Count: 64
[11]
  Population Apoptotic (%): 85%
  Population Fragmented Nuclei (%): 69%
  Population Healthy Nuclei (%): 10%
  Population Hoechst High Intensity Objects (%): 61%
  Population Membrane Permeable-Phenotype (%): 24%
  Population Mitochondria Different-Phenotype (%): 33%
  Population Mitotic Cells (%): 15%
  Population Normal (%): 38%
  Population Pyknosed Nuclei (%): 19%
  Population Tubulin-Different-Phenotype (%): 40%
  Total Cell Count: 245
[12]
  Population Apoptotic (%): 11%
  Population Fragmented Nuclei (%): 15%
  Population Healthy Nuclei (%): 75%
  Population Hoechst High Intensity Objects (%): 4%
  Population Membrane Permeable-Phenotype (%): 8%
  Population Mitochondria Different-Phenotype (%): 20%
  Population Mitotic Cells (%): 88%
  Population Normal (%): 95%
  Population Pyknosed Nuclei (%): 9%
  Population Tubulin-Different-Phenotype (%): 25%
  Total Cell Count: 132
